Source: ChEMBL document CHEMBL1157704, “Potent activity against K562 cells by polyamide-seco-CBI conjugates targeting histone H4 genes” (Bioorg Med Chem, 2010)
Active and inactive are the calls of the source.

Assays:
K562 [1] = assay: Effect on UBE2W gene expression in human K562 cells assessed as change in mRNA transcript expression at 10 nM after 48 hrs by DNA microarray analysis relative to control; type: functional
Method in brief: (§1)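 K562 CML cells (b3a2 Bcr-Abl) kept under standard culture conditions were exposed to 10 nM conjugate and harvested at 6, 12, 24 and 48 h. Untreated controls were harvested at 48 h. Whole-transcript oligonucleotide microarray profiling was done, and changes of at least twofold versus control were scored.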

K562 [2] = assay: Effect on PITPNC1 gene expression in human K562 cells assessed as change in mRNA transcript expression at 10 nM after 48 hrs by DNA microarray analysis relative to control; type: functional
Method in brief: (§2)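 K562 CML cells (b3a2 Bcr-Abl) in standard ATCC-recommended culture, exposed once to 10 nM conjugate and harvested at 48 h. Untreated controls were also collected at 48 h. Transcripts were profiled on Human Gene 1.0 ST whole-genome oligonucleotide arrays, and each treated level was expressed relative to the untreated control, with a cutoff of at least twofold change.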

K562 [3] = assay: Effect on GTDC1 gene expression in human K562 cells assessed as change in mRNA transcript expression at 10 nM after 48 hrs by DNA microarray analysis relative to control; type: functional
Method in brief: (§3)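 Transcripts were profiled on Affymetrix GeneChip Human Gene 1.0 ST arrays in K562 cells treated at 10 nM. Treated cells were collected at 6, 12, 24 and 48 h; untreated controls were collected at 48 h. Transcripts changed at least twofold versus control were scored.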

K562 [4] = assay: Effect on LGALS12 gene expression in human K562 cells assessed as change in mRNA transcript expression at 10 nM after 48 hrs by DNA microarray analysis relative to control; type: functional; method in brief: as §2
K562 [5] = assay: Effect on RP11-195B gene expression in human K562 cells assessed as change in mRNA transcript expression at 10 nM after 48 hrs by DNA microarray analysis relative to control; type: functional; method in brief: as §2
K562 [6] = assay: Effect on HSPA1B gene expression in human K562 cells assessed as change in mRNA transcript expression at 10 nM after 48 hrs by DNA microarray analysis relative to control; type: functional; method in brief: as §2
K562 [7] = assay: Effect on HTR1F gene expression in human K562 cells assessed as change in mRNA transcript expression at 10 nM after 48 hrs by DNA microarray analysis relative to control; type: functional; method in brief: as §2
K562 [8] = assay: Effect on CD226 gene expression in human K562 cells assessed as change in mRNA transcript expression at 10 nM after 48 hrs by DNA microarray analysis relative to control; type: functional; method in brief: as §3
K562 [9] = assay: Effect on CREB3L1 gene expression in human K562 cells assessed as change in mRNA transcript expression at 10 nM after 48 hrs by DNA microarray analysis relative to control; type: functional; method in brief: as §3
K562 [10] = assay: Effect on EIF4B gene expression in human K562 cells assessed as change in mRNA transcript expression at 10 nM after 48 hrs by DNA microarray analysis relative to control; type: functional; method in brief: as §3
K562 [11] = assay: Effect on TDRG1 gene expression in human K562 cells assessed as change in mRNA transcript expression at 10 nM after 48 hrs by DNA microarray analysis relative to control; type: functional; method in brief: as §2
K562 [12] = assay: Effect on TXNIP gene expression in human K562 cells assessed as change in mRNA transcript expression at 10 nM after 48 hrs by DNA microarray analysis relative to control; type: functional; method in brief: as §1
[13] = test system: histone H4c gene fragment DNA (human); assay: Binding affinity to 5'-AGAAAA-3' sequence of 223 bp human histone H4c gene fragment DNA assessed as DNA alkylating activity at 5 to 100 nM after 15 hrs by PAGE
K562 [14] = assay: Effect on RHD/RHCE gene expression in human K562 cells assessed as change in mRNA transcript expression at 10 nM after 48 hrs by DNA microarray analysis relative to control; type: functional; method in brief: as §2
K562 [15] = assay: Effect on RHCE/RHD gene expression in human K562 cells assessed as change in mRNA transcript expression at 10 nM after 48 hrs by DNA microarray analysis relative to control; type: functional; method in brief: as §2
K562 [16] = assay: Effect on CLGN gene expression in human K562 cells assessed as change in mRNA transcript expression at 10 nM after 48 hrs by DNA microarray analysis relative to control; type: functional; method in brief: as §3
K562 [17] = assay: Effect on IMMP2L gene expression in human K562 cells assessed as change in mRNA transcript expression at 10 nM after 48 hrs by DNA microarray analysis relative to control; type: functional; method in brief: as §2
K562 [18] = assay: Effect on HIST1H2A gene expression in human K562 cells assessed as change in mRNA transcript expression at 10 nM after 48 hrs by DNA microarray analysis relative to control; type: functional; method in brief: as §3
K562 [19] = assay: Effect on MYL4 gene expression in human K562 cells assessed as change in mRNA transcript expression at 10 nM after 48 hrs by DNA microarray analysis relative to control; type: functional; method in brief: as §2
K562 [20] = assay: Effect on HIST2H2AB gene expression in human K562 cells assessed as change in mRNA transcript expression at 10 nM after 48 hrs by DNA microarray analysis relative to control; type: functional; method in brief: as §2
K562 [21] = assay: Downregulation of histone H4C mRNA expression in human K562 cells at 250 nM after 48 hrs by real-time PCR analysis; type: functional
Method in brief: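 Treated K562 cells were assayed by one-step real-time RT-PCR. Reverse transcription ran 50 °C for 10 min, then hot-start polymerase activation at 95 °C for 15 min. Cycling was 45 cycles of 95 °C 15 s, 55 °C 30 s and 72 °C 30 s. Levels were normalized to GAPDH mRNA; error shown as standard deviation.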

K562 [22] = assay: Effect on HIST1H4J gene expression in human K562 cells assessed as down-regulation of mRNA transcript expression at 10 nM after 48 hrs by DNA microarray analysis relative to control; type: functional; method in brief: as §2
K562 [23] = assay: Effect on AMN1 gene expression in human K562 cells assessed as change in mRNA transcript expression at 10 nM after 48 hrs by DNA microarray analysis relative to control; type: functional; method in brief: as §3
K562 [24] = assay: Effect on SASH1 gene expression in human K562 cells assessed as change in mRNA transcript expression at 10 nM after 48 hrs by DNA microarray analysis relative to control; type: functional; method in brief: as §2
K562 [25] = assay: Effect on ANKRD20B gene expression in human K562 cells assessed as change in mRNA transcript expression at 10 nM after 48 hrs by DNA microarray analysis relative to control; type: functional; method in brief: as §3
K562 [26] = assay: Effect on HIST1H1C gene expression in human K562 cells assessed as change in mRNA transcript expression at 10 nM after 48 hrs by DNA microarray analysis relative to control; type: functional; method in brief: as §3
K562 [27] = assay: Effect on RNU5E gene expression in human K562 cells assessed as change in mRNA transcript expression at 10 nM after 48 hrs by DNA microarray analysis relative to control; type: functional; method in brief: as §2
K562 [28] = assay: Effect on BAMBI gene expression in human K562 cells assessed as change in mRNA transcript expression at 10 nM after 48 hrs by DNA microarray analysis relative to control; type: functional; method in brief: as §3

**Q.** For `CC(=O)Nc1cn(C)c(C(=O)Nc2cn(C)c(C(=O)NCCC(=O)Nc3cn(C)c(C(=O)NCCCC(=O)Nc4cc(C(=O)Nc5cn(C)c(C(=O)Nc6ccc7[nH]c(C(=O)N8CC(CCl)c9c8cc(O)c8ccccc98)cc7c6)n5)n(C)c4)n3)n2)n1` (stereo not drawn), which “fold change (FC)” value (K562 [1]) is on record?
**A.** >=2

**Q.** And the “fold change (FC)” value (K562 [2])?
**A.** >=2

**Q.** What about the “fold change (FC)” value (K562 [3]) of the same compound?
**A.** >=2

**Q.** What about the “fold change (FC)” value (K562 [4]) of the same compound?
**A.** >=2

**Q.** What about the “fold change (FC)” value (K562 [5]) of the same compound?
**A.** >=2

**Q.** What about the “fold change (FC)” value (K562 [6]) of the same compound?
**A.** >=2

**Q.** And the “fold change (FC)” value (K562 [7])?
**A.** >=2

**Q.** What about the “fold change (FC)” value (K562 [8]) of the same compound?
**A.** >=2

**Q.** And the “fold change (FC)” value (K562 [9])?
**A.** >=2

**Q.** And the “fold change (FC)” value (K562 [10])?
**A.** >=2

**Q.** What about the “fold change (FC)” value (K562 [11]) of the same compound?
**A.** >=2

**Q.** What about the “fold change (FC)” value (K562 [12]) of the same compound?
**A.** >=2

**Q.** What about the Activity [13] of the same compound?
**A.** Active

**Q.** And the “fold change (FC)” value (K562 [14])?
**A.** >=2

**Q.** And the “fold change (FC)” value (K562 [15])?
**A.** >=2

**Q.** What about the “fold change (FC)” value (K562 [16]) of the same compound?
**A.** >=2

**Q.** What about the “fold change (FC)” value (K562 [17]) of the same compound?
**A.** >=2

**Q.** What about the “fold change (FC)” value (K562 [18]) of the same compound?
**A.** >=2

**Q.** What about the “fold change (FC)” value (K562 [19]) of the same compound?
**A.** >=2

**Q.** And the “fold change (FC)” value (K562 [20])?
**A.** >=2

**Q.** What about the Activity (K562 [21]) of the same compound?
**A.** 93%

**Q.** And the “fold change (FC)” value (K562 [22])?
**A.** 2.61

**Q.** What about the “fold change (FC)” value (K562 [23]) of the same compound?
**A.** >=2

**Q.** And the “fold change (FC)” value (K562 [24])?
**A.** >=2

**Q.** And the “fold change (FC)” value (K562 [25])?
**A.** >=2

**Q.** What about the “fold change (FC)” value (K562 [26]) of the same compound?
**A.** >=2

**Q.** What about the “fold change (FC)” value (K562 [27]) of the same compound?
**A.** >=2

**Q.** What about the “fold change (FC)” value (K562 [28]) of the same compound?
**A.** >=2
